TCR-CD3 inh – inhibitors of human TCR-CD3 interaction, primary screen, biochemical, fluorescence, TAMRA-labeled TCR probe; inhibition, % at 9.4 µM; hit rate 0.37% among 360,000; T-cell receptor (TCR); in the data active = inhibition above about 19%;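 also: recombinant mutant TCR 2C K166C tagged with TAMRA read by polarization; 0% = receptor in buffer alone and 100% = receptor with positive control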
ABHD4 inh – ABHD4 inhibitors, primary screen, biochemical, fluorescence polarization, mouse. (Lyso)-N-acylphosphatidylethanolamine lipase (Mus musculus), Q8VD66. purified mABHD4, FP-Rh probe fluorescence polarization. inhibition, % at 8.92 µM. hit rate 0.54% among 370,000. AID 720543, 2013;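 active = inhibition exceeding the mean over every tested compound plus 3 SD, cut at about 30% in these data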;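 also: 0% = plate median of compound wells and 100% = S159A mutant with DMSO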
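System: mouse ABHD4 enzyme, wild type / Medium: HEPES pH 7.0, NaCl, Pluronic buffer / Reagent: FP-Rh activity-based fluorescent probe / Control set: S159A mutant high control, sample median low control / Detection: fluorescence polarization with parallel and perpendicular emission, 525/598 nm / Schedule: 45 min + 60 min at 25 °C / Compound dosing: 8.92 µM, single dose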
SIAE primary – human SIAE inhibitors, primary screen, biochemical, fluorescence polarization, FP-Rh probe, 1536-well HTS; Sialate O-acetylesterase (Homo sapiens), Q9HAT2; SIAE FP-Rh probe binding; inhibition, % at 9.66 µM; hit rate 0.69% among 370,000; AID 1053197, 2014;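 active = inhibition above a cutoff: mean of compounds within the control limits plus 3 SD of those, cut at about 17% in these data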;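 also: 0% = plate median of compound wells and 100% = probe without SIAE protein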
PRMT1 inh – PRMT1 methyltransferase inhibitors, primary screen, biochemical, fluorescence polarization; Protein arginine N-methyltransferase 1 (Homo sapiens), Q99873; recombinant PRMT1, activity-based probe fluorescence polarization; inhibition, % at 2.79 µM; hit rate 1.3% among 370,000;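 active = inhibition above about 21% made by adding two undisclosed values, limit read from the data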
Target sequence (Q99873 whole entry, looked up): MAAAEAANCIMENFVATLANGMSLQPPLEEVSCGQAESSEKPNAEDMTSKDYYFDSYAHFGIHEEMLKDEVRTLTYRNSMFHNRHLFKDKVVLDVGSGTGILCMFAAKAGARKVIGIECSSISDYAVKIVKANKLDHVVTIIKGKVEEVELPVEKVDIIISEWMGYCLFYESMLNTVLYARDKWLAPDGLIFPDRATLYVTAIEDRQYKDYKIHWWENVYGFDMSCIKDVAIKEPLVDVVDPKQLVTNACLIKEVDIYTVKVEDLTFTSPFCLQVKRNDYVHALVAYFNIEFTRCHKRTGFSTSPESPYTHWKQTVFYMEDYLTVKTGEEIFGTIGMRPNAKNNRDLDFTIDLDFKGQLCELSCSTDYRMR
HTRA1 inhibitor – HTRA1 serine protease inhibitors, primary screen, biochemical, fluorescence polarization, HTS; inhibition, % at 5.96 µM; hit rate 0.5% among 340,000; Q92743; recombinant HTRA1, FP-rhodamine activity-based probe; in the data active = inhibition above about 36%;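 also: 0% = enzyme with DMSO and 100% = wells lacking enzyme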
PAD4 FP inh – human PAD4 inhibitors, primary screen, biochemical, fluorescence polarization, 1536-well format; recombinant PAD4, RCA probe fluorescence polarization; inhibition, % at 6.36 µM; hit rate 0.41% among 330,000; AID 485272, 2010;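 active = percent inhibition above a cutoff equal to the mean of all tested compounds plus 3 SD, cut at about 15% in these data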;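 also: 0% = PAD4 with RCA probe and DMSO and 100% = probe without PAD4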
SIAE confirm – human SIAE inhibitors, retest, confirmation, biochemical, fluorescence polarization, FP-Rh probe, triplicate; shares compounds with SIAE primary; SIAE FP-Rh activity-based probe; inhibition, % at 9.66 µM; hit rate 13% among 2,300;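 active = mean inhibition of the replicates above the hit cutoff set in the primary screen, cut at about 17% in these data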;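 also: 0% = SIAE with DMSO and probe and 100% = probe without SIAE; inhibitors lower polarization as more probe stays unbound to SIAE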
An asterisk follows results filed as active; · = no result shown. The list is not random: actives were taken first. Their share in the collection is about 2.9%.

SMILES	TCR-CD3 inh	ABHD4 inh	SIAE primary	PRMT1 inh	HTRA1 inhibitor	PAD4 FP inh	SIAE confirm
O=[N+]([O-])c1ccc(-c2nc3ccc([N+](=O)[O-])cc3[nH]2)cc1	6	-10	18*	-1	-4	-2	7
CC(C)Cn1c(SCC(=O)c2ccc(Cl)s2)nnc1-c1ccco1	-1	3	25*	-2	-22	-8	3
S=C(NCCCN1CCOCC1)NC1CCCC1	-8	-5	3	0	-3	-2	·
COc1ccc(C(=O)CC(c2ccccc2)S(=O)(=O)c2ccc(C)cc2)cc1 (centres undefined)	·	·	·	·	·	-1	·
Cc1ccc(-c2c(C(=O)NCC(C)C)oc(=O)c3ccccc23)cc1	·	1	4	2	·	·	·
Cc1ccc(S(=O)(=O)N2CCN(C(=O)CCC(=O)NCc3ccc(F)cc3)CC2)cc1	-3	6	18*	1	0	-1	2
COCCN1C=C2C(=O)C(C)(OC(=O)CCC(=O)OC)C(=O)C(Br)=C2C=C1c1ccc(OC)cc1 (centres undefined)	·	·	·	·	27	-6	·
CC1=NN(c2ccc(S(=O)(=O)O)cc2C)C(=O)C1	-2	2	20*	9	2	-15	1
O=[N+]([O-])c1ccccc1/C=N/n1c(-c2cccnc2)n[nH]c1=S	3	6	17*	1	-1	5	0
NS(=O)(=O)c1ccc(N/N=C/c2cn(-c3ccccc3)nc2-c2cccs2)cc1	-2	-14	23*	2	-20	7	3
Cc1ccc(S(=O)(=O)Nc2c(C)n(C)n(-c3ccccc3)c2=O)cc1C(=O)OC(C)C(=O)N(C)c1ccccc1 (centres undefined)	3	1	21*	-1	-2	2	3
COc1ccc(N2CCN(C(=O)CSc3nnnn3C3CC3)CC2)cc1	-1	-1	19*	1	11	-4	-2
CN(C)S(=O)(=O)c1ccc(-c2csc(N/N=C/c3ccc(O)cc3)n2)cc1	-5	-3	20*	7	26	-7	24*
O=C1[C@@H](CCc2ccccc2)[C@@H]2c3ccccc3C=NN2[C@@H]2c3ccccc3C=NN12	·	-7	18*	-5	·	·	7
Cc1ccc(OCCn2cc(/C=N/NC(=O)c3ccncc3)c3ccccc32)cc1	-7	-3	29*	-1	-11	3	-1
C/C(=N\O)c1cc(Cl)cc(Cl)c1O	-4	7	25*	1	1	10	30*
O=C(Cc1cccs1)N=Nc1c(O)[nH]c2ccc(Br)cc12	11	2	-18	-4	-4	1	·
Cc1cc(C)n2cc(CSCc3ccco3)nc2n1	8	11	14	3	7	-3	·
O=C(CCNC(=O)c1ccco1)Nc1ccc(OC(F)F)c(Cl)c1	6	-4	41*	-4	-8	-6	0
CC(/C=C/c1ccc(N(C)C)cc1)=N\N=C1\NC(=O)CC(C(=O)Nc2ccccc2)S1 (centres undefined)	1	-6	19*	2	20	0	7
O=C(Nc1nc2ncccn2c1-c1ccc(F)c(F)c1)C1CC1	·	0	-2	-1	·	·	·
CC(C)CSC1=NSC2=NC(=O)/C(=C\c3coc4ccccc4c3=O)C(=N)N12	-11	-33	-14	-8	-45	-27	·
COCC(=O)N(C)[C@H]1C[C@H]2c3[nH]c4c(-c5ccc6c(c5)OCO6)cccc4c3CCN2C(=O)[C@H]1[C@H](C)O	·	12	5	-5	·	·	·
CCC(C(=O)Nc1ccccc1N1CCCC1)c1cccc(Cl)c1 (centres undefined)	·	-10	7	2	·	·	·
COC(=O)[C@H](CC(C)C)N1Cc2nnn(Cc3ccc(C)cc3)c2-c2cc(F)ccc2S1(=O)=O	·	-14	-1	-5	·	·	·
SMILES	TCR-CD3 inh	ABHD4 inh	SIAE primary	PRMT1 inh	HTRA1 inhibitor	PAD4 FP inh	SIAE confirm
CCCCN(C(=O)C(C)N1C(=O)c2ccccc2C1=O)c1c(N)n(CCCC)c(=O)[nH]c1=O (centres undefined)	-5	0	19*	-1	-1	-6	-5
Cc1[nH]c2ccc(C(=O)O)cc2c1C	-1	-1	5	3	-1	4	·
Fc1cccc(F)c1/C=C/c1ccc2ccccc2n1	5	1	-2	2	-16	4	·
CN(Cc1ccc2c(c1)CCCN2C)C(=O)[C@H]1O[C@@H](n2cnc3c(N)ncnc32)[C@H](O)[C@@H]1O	12	4	59*	11	·	·	47*
Cn1c(=O)[nH]c(=O)c2c1[nH]c(=S)n2CCCc1ccccc1	-1	3	1	2	-1	·	·
Cc1ccc2c(c1)c1c3n2CCCNC3CCC1 (centres undefined)	2	1	10	-1	13	-2	·
COc1ccc(CCNC(=O)CNCC(c2ccccc2)N(C)C)cc1OC (centres undefined)	-2	14	19*	1	10	-8	1
CCOC(=O)[C@@]12CN(C(=O)OC(C)(C)C)CC=C1N(Cc1ccc(OC)cc1)C(=O)[C@H]2CC(=O)NCCCOC	·	-7	-1	2	·	·	·
CCOC(=O)CC[C@H]1CC[C@]2(CCCN(C(=O)c3cccnc3)C2)O1	·	1	30*	-1	·	·	-2
Cc1ccc(-n2c(SCC(=O)Nc3ccccc3-c3ccccc3)nnc2-c2ccccc2)cc1	·	-16	-1	-1	·	·	·
O=Nc1c(O)[nH]c2ccc(F)cc12	-2	12	23*	0	15	1	22*
O=C(Nc1nc2c(Br)cccc2s1)c1ccc2c(c1)OCCO2	·	-30	22*	1	·	·	-60
CCOc1ccc(/C=N/NC(=O)c2cc3c(OC)cc(OC)cc3[nH]2)cc1OC	-2	8	43*	-3	5	4	0
C[C@H](O)[C@@H]1CN2CCc3c([nH]c4c(-c5ccccc5)cccc34)[C@@H]2C[C@@H]1N(C)C(=S)Nc1ccc(C#N)cc1	·	3	-8	-3	·	·	·
CCOC(=O)/C(=N\Nc1ccc(Cl)cc1)c1csc(Nc2ccccc2)n1	2	2	20*	1	28	2	-3
Cc1ccc(NC(=O)[C@@H]2CC(=O)O[C@@H]2c2ccccc2)cc1C	·	6	15	4	·	·	·
COc1cc(-c2nc3ccccn3c2/N=C/c2cc(OC)c(OC)c(OC)c2)ccc1O	1	6	28*	1	-4	-2	16
O=C(CSc1nnc(-c2cccnc2)n1Cc1ccco1)Nc1ccc(F)cc1Cl	·	-8	0	13	·	·	·

Bioassay records from PubChem.
